Data taken from PMC3431965 (The Journal of organic chemistry, 2012).
Residue numbers refer to the chain shown, from its start. Values belong to the compound of their own block, whether it stands above or below them.

How the values were obtained:
[1] = biological target: T1, ceramide-specific glucosyltransferase (Mus musculus, UniProt O88693); test: Ceramide-specific glucosyltransferase assay, mouse testicular microsomes; assay type: biochemical, C57BL/6 mouse; details: for ceramide-specific glucosyltransferase IC50 (C57BL/6, mouse): mouse testicular microsomes, n.i. = no inhibition at 1000 µM concentration
T1 sequence (O88693 1-394): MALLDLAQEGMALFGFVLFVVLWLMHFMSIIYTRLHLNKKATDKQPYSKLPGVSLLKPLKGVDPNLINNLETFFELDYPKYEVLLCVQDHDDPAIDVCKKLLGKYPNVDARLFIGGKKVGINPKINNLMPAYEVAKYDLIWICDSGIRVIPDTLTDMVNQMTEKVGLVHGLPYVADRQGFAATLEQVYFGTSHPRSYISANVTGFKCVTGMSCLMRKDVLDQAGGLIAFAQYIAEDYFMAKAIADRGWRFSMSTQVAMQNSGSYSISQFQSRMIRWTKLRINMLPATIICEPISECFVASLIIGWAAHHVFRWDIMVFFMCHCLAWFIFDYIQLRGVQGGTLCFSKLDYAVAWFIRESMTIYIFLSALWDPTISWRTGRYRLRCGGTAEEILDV

[2] = biological target: T2, ceramide-specific glucosyltransferase (Rattus norvegicus, UniProt Q9R0E0); test: Ceramide-specific glucosyltransferase assay, rat testicular microsomes; assay type: biochemical, Long Evans (LE) rat; details: for ceramide-specific glucosyltransferase IC50 (LE rat): rat testicular microsomes, n.i. = no inhibition at 1000 µM concentration
T2 sequence (Q9R0E0 1-394): T1 sequence (O88693 1-394) with D96E, K164R, R249K, T377A

[3] = biological target: T3, testicular β-glucosidase 2 (Rattus norvegicus, UniProt Q5M868); test: Testicular glucosidase assay; assay type: biochemical, Long Evans (LE) rat; details: for β-glucosidase 2 IC50 (LE rat): rat testicular microsomes, n.i. = no inhibition at 1000 µM concentration
T3 sequence (Q5M868 1-912): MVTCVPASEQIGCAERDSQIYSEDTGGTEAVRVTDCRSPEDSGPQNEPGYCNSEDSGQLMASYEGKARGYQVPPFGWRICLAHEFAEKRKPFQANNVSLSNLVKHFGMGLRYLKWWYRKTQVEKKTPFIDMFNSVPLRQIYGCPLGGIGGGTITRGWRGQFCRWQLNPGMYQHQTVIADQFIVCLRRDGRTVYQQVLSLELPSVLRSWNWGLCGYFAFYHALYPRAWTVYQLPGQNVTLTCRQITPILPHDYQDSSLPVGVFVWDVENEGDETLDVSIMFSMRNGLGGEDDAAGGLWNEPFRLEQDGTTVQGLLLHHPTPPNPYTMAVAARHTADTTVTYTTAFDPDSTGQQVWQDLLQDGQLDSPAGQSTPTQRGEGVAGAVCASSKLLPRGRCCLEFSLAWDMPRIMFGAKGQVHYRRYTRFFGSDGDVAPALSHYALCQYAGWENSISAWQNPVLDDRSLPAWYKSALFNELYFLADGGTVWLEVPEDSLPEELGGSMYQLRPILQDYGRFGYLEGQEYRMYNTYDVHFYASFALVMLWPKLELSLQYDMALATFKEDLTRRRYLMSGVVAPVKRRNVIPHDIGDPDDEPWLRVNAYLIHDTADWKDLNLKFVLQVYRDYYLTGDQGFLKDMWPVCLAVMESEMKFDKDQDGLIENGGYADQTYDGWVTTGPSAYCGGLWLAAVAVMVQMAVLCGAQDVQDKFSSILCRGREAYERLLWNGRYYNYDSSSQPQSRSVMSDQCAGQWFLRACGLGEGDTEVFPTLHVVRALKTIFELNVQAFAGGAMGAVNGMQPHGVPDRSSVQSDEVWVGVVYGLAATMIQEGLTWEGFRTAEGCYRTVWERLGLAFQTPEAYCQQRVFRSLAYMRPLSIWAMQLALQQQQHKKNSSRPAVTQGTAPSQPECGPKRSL

[4] = system: α-glucosidase (Saccharomyces cerevisiae); test: Glycosidase inhibition assay, α-glucosidase; assay type: biochemical; details: substrate at Km; for α-Glc % Ra (% remaining activity at 100 µM): 100 µM compound
β-glucosidase (almond) = test: Glycosidase inhibition assay, β-glucosidase; assay type: biochemical; details: substrate at Km; for β-Glc % Ra (% remaining activity at 100 µM): 100 µM compound
Method in brief: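 Enzyme is added last; incubation is 4–5 min at room temperature, then 0.2 M sodium borate (pH 9.8) quenches. Absorbance at 405 nm gives % remaining activity at 100 µM compound. IC50 comes from non-linear fitting of relative activity versus concentration to a Hill-slope equation.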

[5] = biological target: α-galactosidase (green coffee beans) (Coffea arabica, UniProt Q42656); test: biochemical; details: for remaining activity at 100 µM: read-out: α-Gal % Ra (% remaining activity at 100 µM)
Sequence of α-galactosidase (green coffee beans) (Q42656 16-378): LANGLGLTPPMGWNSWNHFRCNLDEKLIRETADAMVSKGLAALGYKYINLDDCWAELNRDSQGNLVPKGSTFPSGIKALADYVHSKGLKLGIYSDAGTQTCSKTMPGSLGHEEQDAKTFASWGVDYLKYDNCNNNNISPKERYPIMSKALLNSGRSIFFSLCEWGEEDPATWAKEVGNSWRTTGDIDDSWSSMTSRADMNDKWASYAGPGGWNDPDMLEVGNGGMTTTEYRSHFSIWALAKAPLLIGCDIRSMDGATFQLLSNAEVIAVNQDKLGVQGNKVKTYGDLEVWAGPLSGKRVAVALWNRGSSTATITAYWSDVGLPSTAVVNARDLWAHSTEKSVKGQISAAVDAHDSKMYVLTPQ

[6] = biological target: β-galactosidase (Escherichia coli) (Escherichia coli, UniProt P00722); test: biochemical; details: for remaining activity at 100 µM: read-out: β-Gal % Ra (% remaining activity at 100 µM)
Sequence of β-galactosidase (Escherichia coli) (P00722 2-1024): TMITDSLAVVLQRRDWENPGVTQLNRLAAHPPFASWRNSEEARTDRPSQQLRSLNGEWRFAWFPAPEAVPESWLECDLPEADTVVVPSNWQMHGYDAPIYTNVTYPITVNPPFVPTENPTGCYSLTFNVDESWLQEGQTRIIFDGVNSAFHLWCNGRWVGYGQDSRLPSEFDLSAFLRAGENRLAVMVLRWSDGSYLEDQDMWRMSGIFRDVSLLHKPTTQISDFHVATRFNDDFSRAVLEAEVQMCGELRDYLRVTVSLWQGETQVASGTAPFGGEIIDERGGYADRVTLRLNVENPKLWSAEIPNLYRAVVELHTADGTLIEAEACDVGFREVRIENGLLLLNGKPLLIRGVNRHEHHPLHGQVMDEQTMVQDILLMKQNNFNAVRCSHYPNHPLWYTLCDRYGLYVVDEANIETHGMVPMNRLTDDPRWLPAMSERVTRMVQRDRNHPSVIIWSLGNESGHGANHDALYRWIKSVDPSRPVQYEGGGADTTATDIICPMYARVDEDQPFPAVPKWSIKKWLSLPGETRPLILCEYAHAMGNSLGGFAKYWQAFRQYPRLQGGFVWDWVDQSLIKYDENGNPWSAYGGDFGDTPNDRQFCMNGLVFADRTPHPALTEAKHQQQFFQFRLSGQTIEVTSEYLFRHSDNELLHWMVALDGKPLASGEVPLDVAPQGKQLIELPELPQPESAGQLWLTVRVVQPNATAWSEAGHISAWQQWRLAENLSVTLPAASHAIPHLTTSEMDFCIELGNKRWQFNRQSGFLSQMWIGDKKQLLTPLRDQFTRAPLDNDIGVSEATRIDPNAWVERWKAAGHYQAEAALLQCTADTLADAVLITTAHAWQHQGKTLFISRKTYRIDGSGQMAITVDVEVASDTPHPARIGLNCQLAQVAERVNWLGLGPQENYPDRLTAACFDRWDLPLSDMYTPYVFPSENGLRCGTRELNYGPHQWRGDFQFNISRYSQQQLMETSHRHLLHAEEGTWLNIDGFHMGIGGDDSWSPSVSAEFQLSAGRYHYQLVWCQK

[7] = biological target: T4, α-mannosidase (jack bean) (Canavalia ensiformis, UniProt C0HJB3); test: Glycosidase inhibition assay, α-mannosidase; assay type: biochemical; details: for remaining activity at 100 µM: read-out: α-Man % Ra (% remaining activity at 100 µM)
T4 sequence (C0HJB3 1-562 limits assumed): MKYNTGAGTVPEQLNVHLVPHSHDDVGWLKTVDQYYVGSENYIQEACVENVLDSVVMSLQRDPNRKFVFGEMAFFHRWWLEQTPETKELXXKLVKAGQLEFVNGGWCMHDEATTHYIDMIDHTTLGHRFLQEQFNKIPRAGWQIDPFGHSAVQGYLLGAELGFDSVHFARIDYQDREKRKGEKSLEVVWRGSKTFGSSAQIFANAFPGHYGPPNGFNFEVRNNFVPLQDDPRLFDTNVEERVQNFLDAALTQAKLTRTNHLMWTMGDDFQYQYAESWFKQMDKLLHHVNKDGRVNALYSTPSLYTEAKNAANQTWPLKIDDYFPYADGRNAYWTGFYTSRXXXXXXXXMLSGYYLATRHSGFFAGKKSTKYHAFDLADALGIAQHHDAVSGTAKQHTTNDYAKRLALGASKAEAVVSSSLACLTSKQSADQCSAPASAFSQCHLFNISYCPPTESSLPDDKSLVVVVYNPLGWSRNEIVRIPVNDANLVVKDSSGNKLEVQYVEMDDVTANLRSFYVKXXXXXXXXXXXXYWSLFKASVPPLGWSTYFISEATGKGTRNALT
T4 sequence (C0HJB3 563-981 partner limits assumed): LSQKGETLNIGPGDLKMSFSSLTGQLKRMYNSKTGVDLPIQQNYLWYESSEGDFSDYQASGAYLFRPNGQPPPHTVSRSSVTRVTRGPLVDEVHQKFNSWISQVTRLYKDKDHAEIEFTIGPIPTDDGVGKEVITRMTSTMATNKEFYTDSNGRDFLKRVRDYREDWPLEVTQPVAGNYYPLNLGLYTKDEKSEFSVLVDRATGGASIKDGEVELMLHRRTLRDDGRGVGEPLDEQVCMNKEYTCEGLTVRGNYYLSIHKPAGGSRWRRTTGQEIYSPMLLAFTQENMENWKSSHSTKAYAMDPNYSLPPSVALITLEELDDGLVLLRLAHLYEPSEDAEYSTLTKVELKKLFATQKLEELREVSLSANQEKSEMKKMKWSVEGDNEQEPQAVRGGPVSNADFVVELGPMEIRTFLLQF
Method in brief: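 Enzyme starts the reaction with test compound at 100 µM. After 4–5 min at room temperature, 0.2 M sodium borate (pH 9.8) quenches it. Absorbance is read at 405 nm and reported as % remaining activity.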

[8] = system: β-mannosidase (Roman snail); test: Glycosidase inhibition assay, β-mannosidase; assay type: biochemical; details: 100 µM compound; substrate at Km
Method in brief: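 Test compound is at 100 µM. Enzyme addition starts the reaction, which runs 4–5 min at room temperature before quenching with 0.2 M sodium borate (pH 9.8). Absorbance is read at 405 nm and given as % remaining activity.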

spermatogenesis = details: C57B1/6J-related mouse strains; cited from earlier work
human spermatogenesis = details: cited from earlier work
[9] = 100 µM compound, substrate at Km

Structure (SMILES): CCCCN1[C@H](CO)C(O)[C@H]1CO [Compound 22, ((2R,4R)-1-Butyl-3-hydroxyazetidine-2,4-diyl)dimethanol]
IC50 [1]: > 300 µM | IC50 [2]: > 300 µM | IC50 [3]: > 300 µM | α-Glc % Ra (% remaining activity at 100 µM) [4]: 100% | β-Glc % Ra (% remaining activity at 100 µM) (β-glucosidase (almond)): 93% | remaining activity at 100 µM [5]: 100% | remaining activity at 100 µM [6]: 99% | remaining activity at 100 µM [7]: 99% | β-Man % Ra (% remaining activity at 100 µM) [8]: 99%

Structure (SMILES): CCCCCCCCCN1C/C=C\[C@@H](O)[C@H](O)[C@@H](O)C1 [Compound 4, (3S,4S,5R,Z)-1-Nonyl-1,2,3,4,5,8-hexahydroazocine-3,4,5-triol]
ceramide-specific glucosyltransferase IC50 (C57BL/6, mouse) [1]: n.i. | ceramide-specific glucosyltransferase IC50 (LE rat) [2]: n.i. | IC50 [3]: 904 µM | α-Glc % Ra (% remaining activity at 100 µM) [4]: 90% | β-Glc % Ra (% remaining activity at 100 µM) (β-glucosidase (almond)): 44% | remaining activity at 100 µM [5]: 100% | remaining activity at 100 µM [6]: 90% | remaining activity at 100 µM [7]: 100% | β-Man % Ra (% remaining activity at 100 µM) [8]: 99%

Structure (SMILES): CCCCN1[C@@H](CO)C(O)[C@@H]1CO [Compound 26, ((2S,4S)-1-Butyl-3-hydroxyazetidine-2,4-diyl)dimethanol]
IC50 [1]: > 300 µM | IC50 [2]: > 300 µM | IC50 [3]: > 300 µM | α-Glc % Ra (% remaining activity at 100 µM) [4]: 90% | β-Glc % Ra (% remaining activity at 100 µM) (β-glucosidase (almond)): 82% | remaining activity at 100 µM [5]: 98% | remaining activity at 100 µM [6]: 96% | remaining activity at 100 µM [7]: 98% | β-Man % Ra (% remaining activity at 100 µM) [8]: 95%

Structure (SMILES): CCCCN1CCC[C@@H](O)[C@H](O)[C@@H](O)C1 [Compound 1, (3S,4S,5R)-1-Butylazocane-3,4,5-triol]
ceramide-specific glucosyltransferase IC50 (C57BL/6, mouse) [1]: n.i. | ceramide-specific glucosyltransferase IC50 (LE rat) [2]: n.i. | β-glucosidase 2 IC50 (LE rat) [3]: did not show inhibitory activity and n.i. | α-Glc % Ra (% remaining activity at 100 µM) [4]: 93% | β-Glc % Ra (% remaining activity at 100 µM) (β-glucosidase (almond)): 37% | IC50 (β-glucosidase (almond); read-out: β-Glc IC50): 87 µM | remaining activity at 100 µM [5]: 100% | remaining activity at 100 µM [6]: 98% | remaining activity at 100 µM [7]: 100% | β-Man % Ra (% remaining activity at 100 µM) [8]: 100%

IC50 ([4]; read-out: α-Glc IC50): 1030 µM
Structure (SMILES): CCCCN1C[C@H](O)[C@@H](O)[C@H](O)[C@H]1CO [NB-DNJ, N-butyldeoxynojirimycin]
effect on spermatogenesis (spermatogenesis): active | effects on human spermatogenesis (human spermatogenesis): no discernible effects

Structure (SMILES): CCCCN1C[C@@H](O)[C@@H](O)[C@@H](O)[C@H](O)[C@@H](O)C1 [Compound 5, (3S,4R,5S,6R,7R)-1-Butylazocane-3,4,5,6,7-pentaol]
ceramide-specific glucosyltransferase IC50 (C57BL/6, mouse) [1]: n.i. | ceramide-specific glucosyltransferase IC50 (LE rat) [2]: n.i. | β-glucosidase 2 IC50 (LE rat) [3]: did not show inhibitory activity and n.i. | α-Glc % Ra (% remaining activity at 100 µM) [4]: 89% | β-Glc % Ra (% remaining activity at 100 µM) (β-glucosidase (almond)): 87% | α-Gal % Ra (% remaining activity at 100 µM) [5, 9]: 100% | β-Gal % Ra (% remaining activity at 100 µM) [6, 9]: 95% | α-Man % Ra (% remaining activity at 100 µM) [7, 9]: 100% | β-Man % Ra (% remaining activity at 100 µM) [8]: 100%
